Measurements published in ChEMBL document CHEMBL1125042, “Hypolipidemic activity of rifamycin derivatives” (J Med Chem, 1990).
≈ marks a conversion by molar mass, not a printed value.

Experiments:
Rattus norvegicus [1] = test: Tested for hypolipidemic activity in male rats, cholesterol was determined in serum at 10 mg/kg; type: functional
Method in brief: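 Groups of eight male Wistar rats (200–230 g) dosed orally in PEG 400, either daily for 7 days (killed 24 h after the last dose) or for 4 days with a second dose on day 4 (killed 16 h later). Fasted 16 h. Paired sera pooled, lipoproteins separated by ultracentrifugation (1.006 and 1.040 g/cm³), HDL taken as the infranatant. Cholesterol measured enzymatically; % vs vehicle, mean ± SEM of four pools.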

Rattus norvegicus [2] = test: Hypolipidemic activity was determined in male rats, and high-density lipoprotein level was determined at 10 mg/kg; type: functional
Method in brief: (§1)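 Male Wistar rats (200–230 g), eight per group, were dosed orally in PEG 400 at 8 a.m. for 4 days, plus a second dose at 4 p.m. on day 4. Rats were fasted 16 h and killed 16 h after the last dose. Sera from pairs of rats were pooled. LDL (up to 1.040 g/cm³) was separated by ultracentrifugation and the HDL infranatant taken. Cholesterol was measured enzymatically. Results are % versus vehicle control, mean ± SEM of four pools, Student's t test.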

Rattus norvegicus [3] = test: Hypolipidemic activity was determined in male rats, and low-density lipoprotein level was determined at 10 mg/kg; type: functional; method in brief: as §1
[4] = Inhibitory activity against RNA polymerase was determined; design: species or system Escherichia coli
Method in brief: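 E. coli DNA-dependent RNA polymerase inhibition measured in vitro on ether-extracted, permeabilized E. coli cells.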

Rattus norvegicus [5] = test: Hypolipidemic activity was determined by measuring the % serum HDL in hypercholesterolemic RICO rat at a dose of 10 mg/kg; type: functional, organism-based; design: dose 10 mg/kg
Method in brief: (§2)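 Genetically hypercholesterolemic RICO rats (Tif:RAI,f,SPF) were dosed orally for 7 days. Sera were collected after a 16 h fast and pooled in pairs. LDL (1.006–1.040 g/cm³) and HDL infranatant were separated by ultracentrifugation. Cholesterol and triglycerides were measured enzymatically. Results are % change versus vehicle control, mean ± SEM of four pools.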

Rattus norvegicus [6] = test: Hypolipidemic activity was determined by measuring the % serum HDL in hypercholesterolemic RICO rat at a dose of 3 mg/kg; type: functional, organism-based; design: dose 3 mg/kg; method in brief: as §2
Rattus norvegicus [7] = test: Hypolipidemic activity was determined by measuring the % serum HDL in hypercholesterolemic RICO rat at a dose of 30 mg/kg; type: functional, organism-based; design: dose 30 mg/kg; method in brief: as §2
Rattus norvegicus [8] = test: Hypolipidemic activity was determined by measuring the % serum HDL in normal rat at a dose of 1 mg/kg; type: functional, organism-based; design: dose 1 mg/kg
Method in brief: (§3)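 Normal male Wistar rats (200–230 g), eight per group, were dosed orally in PEG 400 once daily for 7 days. They were fasted 16 h and killed 24 h after the last dose. Serum from pairs was pooled and LDL/HDL fractions were ultracentrifuged. Cholesterol and triglycerides were measured enzymatically. Results are % versus vehicle control, mean ± SEM of four pools, Student's t test.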

Rattus norvegicus [9] = test: Hypolipidemic activity was determined by measuring the % serum HDL in normal rat at a dose of 3 mg/kg; type: functional, organism-based; design: dose 3 mg/kg; method in brief: as §3
Rattus norvegicus [10] = test: Hypolipidemic activity was determined by measuring the % serum HDL in normal rat at a dose of 30 mg/kg; type: functional, organism-based; design: dose 30 mg/kg; method in brief: as §3
Rattus norvegicus [11] = test: Hypolipidemic activity was determined by measuring the % serum HDL-cholesterol in normal rat at the specified dose of 10 mg/kg; type: functional, organism-based; design: dose 10 mg/kg
Method in brief: (§4)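 Male Wistar rats (200–230 g, n=8 per group) were given oral doses in PEG 400 and fasted 16 h before being killed under pentothal. Paired sera were pooled with 0.05% EDTA and 0.01% thimerosal, and LDL/HDL were separated by ultracentrifugation. Cholesterol was measured enzymatically. Results are % versus vehicle control, mean ± SEM of four serum pools, Student's t test.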

Rattus norvegicus [12] = test: Hypolipidemic activity was determined by measuring the % serum HDL-cholesterol in normal rat at the specified dose of 30 mg/kg; type: functional, organism-based; design: dose 30 mg/kg; method in brief: as §4
Rattus norvegicus [13] = test: Hypolipidemic activity was determined by measuring the % serum cholesterol in hypercholesterolemic RICO rat at a dose of 10 mg/kg; type: functional, organism-based; design: dose 10 mg/kg; method in brief: as §2
Rattus norvegicus [14] = test: Hypolipidemic activity was determined by measuring the % serum cholesterol in hypercholesterolemic RICO rat at a dose of 3 mg/kg; type: functional, organism-based; design: dose 3 mg/kg; method in brief: as §2
Rattus norvegicus [15] = test: Hypolipidemic activity was determined by measuring the % serum cholesterol in hypercholesterolemic RICO rat at a dose of 30 mg/kg; type: functional, organism-based; design: dose 30 mg/kg; method in brief: as §2
Rattus norvegicus [16] = test: Hypolipidemic activity was determined by measuring the % serum cholesterol in normal rat at a dose of 1 mg/kg; type: functional, organism-based; design: dose 1 mg/kg; method in brief: as §3
Rattus norvegicus [17] = test: Hypolipidemic activity was determined by measuring the % serum cholesterol in normal rat at a dose of 10 mg/kg; type: functional, organism-based; design: dose 10 mg/kg; method in brief: as §3
Rattus norvegicus [18] = test: Hypolipidemic activity was determined by measuring the % serum cholesterol in normal rat at a dose of 3 mg/kg; type: functional, organism-based; design: dose 3 mg/kg; method in brief: as §3
Rattus norvegicus [19] = test: Hypolipidemic activity was determined by measuring the % serum cholesterol in normal rat at a dose of 30 mg/kg; type: functional, organism-based; design: dose 30 mg/kg; method in brief: as §3
Rattus norvegicus [20] = test: Hypolipidemic activity was determined by measuring the % serum cholesterol in rat at the specified dose of 10 mg/kg; type: functional, organism-based; design: dose 10 mg/kg; method in brief: as §4
Rattus norvegicus [21] = test: Hypolipidemic activity was determined by measuring the % serum cholesterol in rat at the specified dose of 30 mg/kg; type: functional, organism-based; design: dose 30 mg/kg; method in brief: as §4
Rattus norvegicus [22] = test: Hypolipidemic activity was determined by measuring the % serum LDL-cholesterol in hypercholesterolemic RICO rat at a dose of 10 mg/kg; type: functional, organism-based; design: dose 10 mg/kg; method in brief: as §2
Rattus norvegicus [23] = test: Hypolipidemic activity was determined by measuring the % serum LDL-cholesterol in hypercholesterolemic RICO rat at a dose of 3 mg/kg; type: functional, organism-based; design: dose 3 mg/kg; method in brief: as §2
Rattus norvegicus [24] = test: Hypolipidemic activity was determined by measuring the % serum LDL-cholesterol in hypercholesterolemic RICO rat at a dose of 30 mg/kg; type: functional, organism-based; design: dose 30 mg/kg; method in brief: as §2
Rattus norvegicus [25] = test: Hypolipidemic activity was determined by measuring the % serum LDL in normal rat at a dose of 1 mg/kg; type: functional, organism-based; design: dose 1 mg/kg; method in brief: as §3
Rattus norvegicus [26] = test: Hypolipidemic activity was determined by measuring the % serum LDL in normal rat at a dose of 10 mg/kg; type: functional, organism-based; design: dose 10 mg/kg; method in brief: as §3
Rattus norvegicus [27] = test: Hypolipidemic activity was determined by measuring the % serum LDL in normal rat at a dose of 3 mg/kg; type: functional, organism-based; design: dose 3 mg/kg; method in brief: as §3
Rattus norvegicus [28] = test: Hypolipidemic activity was determined by measuring the % serum LDL in normal rat at a dose of 30 mg/kg; type: functional, organism-based; design: dose 30 mg/kg; method in brief: as §3
Rattus norvegicus [29] = test: Hypolipidemic activity was determined by measuring the % serum triglycerides in normal rat at a dose of 3 mg/kg; type: functional, organism-based; design: dose 3 mg/kg; method in brief: as §3
Rattus norvegicus [30] = test: Hypolipidemic activity was determined by measuring the % serum triglycerides in normal rat at a dose of 30 mg/kg; type: functional, organism-based; design: dose 30 mg/kg; method in brief: as §3
Rattus norvegicus [31] = test: Hypolipidemic activity was determined by measuring the % serum LDL-cholesterol in normal rat at the specified dose of 30 mg/kg; type: functional, organism-based; design: dose 30 mg/kg; method in brief: as §4
Rattus norvegicus [32] = test: Hypolipidemic activity was determined by measuring the % serum triglycerides in hypercholesterolemic RICO rat at a dose of 10 mg/kg; type: functional, organism-based; design: dose 10 mg/kg; method in brief: as §2
Rattus norvegicus [33] = test: Hypolipidemic activity was determined by measuring the % serum triglycerides in hypercholesterolemic RICO rat at a dose of 3 mg/kg; type: functional, organism-based; design: dose 3 mg/kg; method in brief: as §2
Rattus norvegicus [34] = test: Hypolipidemic activity was determined by measuring the % serum triglycerides in hypercholesterolemic RICO rat at a dose of 30 mg/kg; type: functional, organism-based; design: dose 30 mg/kg; method in brief: as §2
Rattus norvegicus [35] = test: Hypolipidemic activity was determined by measuring the % serum LDL-cholesterol in normal rat at the specified dose of 10 mg/kg; type: functional, organism-based; design: dose 10 mg/kg; method in brief: as §4
Rattus norvegicus [36] = test: Hypolipidemic activity was determined by measuring the % serum triglycerides in normal rat at a dose of 1 mg/kg; type: functional, organism-based; design: dose 1 mg/kg; method in brief: as §3
Rattus norvegicus [37] = test: Hypolipidemic activity was determined by measuring the % serum triglycerides in normal rat at a dose of 10 mg/kg; type: functional, organism-based; design: dose 10 mg/kg; method in brief: as §3
Staphylococcus aureus = test: Antibacterial activity against Staphylococcus aureus 10B; type: functional
Method in brief: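 Agar dilution on DST agar with 2-fold drug dilutions. Inoculum of 10⁴ viable S. aureus 10B was taken from liquid-nitrogen stock, thawed 30 min and not subcultured. It was applied by multipoint replicator and incubated overnight at 37 °C. MIC is the lowest concentration inhibiting growth relative to control cultures.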

Rattus norvegicus [38] = test: Hypolipidemic activity was determined by measuring the % serum HDL in normal rat at a dose of 10 mg/kg; type: functional, organism-based; design: dose 10 mg/kg; method in brief: as §3

COC1/C=C/OC2(C)Oc3c(C)c(OC(=O)C(C)(C)C)c4c(c3C2=O)C(=O)C(N2CCN(Cc3c(C)cc(C)cc3C)CC2)=C(C4=O)N(C(=O)C(C)(C)C)C(=O)/C(C)=C\C=C\C(C)C(O)C(C)C(O)C(C)C(OC(C)=O)C1C (centres undefined)
Activity (Rattus norvegicus [1]): -30%
Activity (Rattus norvegicus [2]): -33%
Activity (Rattus norvegicus [3]): -55%
IC50 [4]: > 100 µg/mL
Serum HDL-cholesterol (Rattus norvegicus [5]): -24%
Serum HDL-cholesterol (Rattus norvegicus [6]): -6%
Serum HDL-cholesterol (Rattus norvegicus [7]): -45%
Serum HDL-cholesterol (Rattus norvegicus [8]): 0%
Serum HDL-cholesterol (Rattus norvegicus [9]): -4%
Serum HDL-cholesterol (Rattus norvegicus [10]): -34%
Serum HDL-cholesterol (Rattus norvegicus [11]): -11%
Serum HDL-cholesterol (Rattus norvegicus [12]): -27%
Serum cholesterol (Rattus norvegicus [13]): -29%
Serum cholesterol (Rattus norvegicus [14]): -12%
Serum cholesterol (Rattus norvegicus [15]): -50%
Serum cholesterol (Rattus norvegicus [16]): -5%
Serum cholesterol (Rattus norvegicus [17]): -19%
Serum cholesterol (Rattus norvegicus [18]): -4%
Serum cholesterol (Rattus norvegicus [19]): -27%
Serum cholesterol (Rattus norvegicus [20]): -16%
Serum cholesterol (Rattus norvegicus [21]): -33%
Serum LDL-cholesterol (Rattus norvegicus [22]): -53%
Serum LDL-cholesterol (Rattus norvegicus [23]): -35%
Serum LDL-cholesterol (Rattus norvegicus [24]): -69%
Serum LDL-cholesterol (Rattus norvegicus [25]): -8%
Serum LDL-cholesterol (Rattus norvegicus [26]): -56%
Serum LDL-cholesterol (Rattus norvegicus [27]): -34%
Serum LDL-cholesterol (Rattus norvegicus [28]): -51%
Serum triglyceride (Rattus norvegicus [29]): 14%
Serum triglyceride (Rattus norvegicus [30]): -22%
Serum LDL-cholesterol (Rattus norvegicus [31]): -68%
Serum triglyceride (Rattus norvegicus [32]): -32%
Serum triglyceride (Rattus norvegicus [33]): -11%
Serum triglyceride (Rattus norvegicus [34]): -47%
Serum LDL-cholesterol (Rattus norvegicus [35]): -26%
Serum triglyceride (Rattus norvegicus [36]): 14%
Serum triglyceride (Rattus norvegicus [37]): -17%
MIC (Staphylococcus aureus): 64 µg/mL (≈ 59.2 µM)
Serum HDL-cholesterol (Rattus norvegicus [38]): -21%
